This note sets out measurements from ChEMBL document CHEMBL1138158, “Synthesis, pharmacology, and structure-activity relationships of novel imidazolones and pyrrolones as modulators of GABAA receptors” (J Med Chem, 2006).

Data set [1] is described as follows: Partition coefficient of the compound, log P. The class given is physicochemical. The conditions noted are these: octanol/water. The method, boiled down: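 Experimental 1-octanol/water partition coefficient.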
The target of data set [2] is GABA-A receptor; anion channel (Rattus norvegicus) (UniProt O09028+P15431+P18506+P18508+P19969+P20236+P23574+P23576+P28471+P28473+P30191+P62813+P63079+P63138+Q91ZM7+Q9ES14). As to the kind of experiment: Inhibition of Wistar rat benzodiazepine receptor at 2 uM. The class given is protein-complex assay.
Data set [3] has as its system Mus musculus. The experiment in a line: Anxiolytic activity in NMRI BR mice after ip administration by PTZ test. The class given is functional. The method, boiled down:
(§1)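 Male mice (NMRI BR at elbion, three per dose; CF-1 at NIH, up to five) given compound or vehicle i.p. at 30, 100, 300 mg/kg, 30 min and 4 h pretreatment. PTZ 85 mg/kg s.c. into neck, then 30 min observation for first generalized clonic seizure with loss of righting reflex.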

Data set [4] has as its system Mus musculus. The experiment in a line: Neurotoxicological activity in NMRI BR mice after ip administration by rotarod test. The class given is functional. The method, boiled down: (§2)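 Male mice (CF-1 at NIH; NMRI BR at elbion), trained beforehand, dosed i.p. Motor impairment was defined as failure to stay on a rod (6 rpm, 0.9 cm diameter) for 1 min in at least one of three trials. The same animals were tested at several times (≥3 doses, n = 8/group). TD50 at peak time by probit analysis.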
In general terms: Falling from the rotarod earlier than controls is read as motor impairment.

Data set [5] deals with Mus musculus. The experiment in a line: Anxiolytic activity in CF1 mice after ip administration by PTZ test. The class given is functional. The method, boiled down:
as §1

Data set [6] has as its system Mus musculus. The experiment in a line: Neurotoxicological activity in CF1 mice after ip administration by rotarod test. The class given is functional. The method, boiled down: as §2
For data set [7], the system named is Rattus norvegicus. The experiment in a line: Anxiolytic activity in rat after oral administration by PTZ test. The class given is functional. The method, boiled down:
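Rats dosed orally. PTZ 70 mg/kg given s.c., then 30 min observation for first generalized clonic seizure with loss of righting reflex. Protection was measured at several pretreatment times (n = 3-4), and the peak time was used for the dose-response.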

Data set [8] concerns Rattus norvegicus. The experiment in a line: Neurotoxicological activity in rat after oral administration by rotarod test. The class given is functional. The method, boiled down:
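Trained male rats dosed orally. Motor impairment was defined as failure to stay on a rod (8 rpm, 6 cm diameter) for 1 min in at least one of three trials. The same animals were tested at several time points (≥3 dose groups, n = 8/group). TD50 at time of peak neurotoxicity by probit analysis.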

For data set [9], the target named is GABA-A receptor; anion channel. The experiment in a line: Binding affinity to Wistar rat benzodiazepine receptor. The class given is protein-complex assay. Put shortly:
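Rat (male Wistar, 180-200 g) whole-brain membranes without cerebellum in 0.05 M Tris/HCl pH 7.7. Bound ligand separated on filters and counted by scintillation. IC50 from 6-10 concentrations, Ki by Cheng-Prusoff, at least four repeats averaged.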

The test system of data set [10] is Rattus norvegicus. The experiment in a line: Anxiolytic activity in rat after oral administration by vogel conflict test. The class given is functional. The conditions noted are these: read-out: MED. Put shortly:
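Modified Vogel conflict test in rats after oral dosing. Water-deprived 24 h, trained to drink 5.0% glucose for 5 min, deprived a further 24 h. The 210 s test session had 30 s unpunished drinking, then 180 s with mild shock on touching the drinking tube. Punished and unpunished licks counted. Minimal effective dose reported.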

For orientation: logP means a log measure of how a compound divides between an organic and an aqueous phase. Lower therefore signals a more hydrophilic compound. In general, inhibition refers to the relative decrease from the control value, in per cent. Higher therefore signals a response far below the control. What is called ED50 is the dose at which the effect has come halfway, by size or by number of responders. For orientation: TD50 means the dose at which the toxic effect under study appears in half of the subjects. Low values mean harm at a small dose, high ones harm only at a large dose. For orientation: Ki means the equilibrium dissociation constant of an inhibitor or competing ligand from its target. Lower therefore signals higher affinity.

`COC1(OC)C(N2CCOCC2)=NC(=O)N1c1ccc(Cl)cc1`: in data set [1], the logP is 1.7. The same compound came in with an inhibition in data set [2] of less than 20%. The median effective dose (ED50) in the data set on Mus musculus [3] was greater than 100 mg/kg. This compound returned a TD50 in the data set on Mus musculus [4] greater than 30 mg/kg.
Regarding `O=C1N=C(N2CCOCC2)CN1c1ccc(I)cc1`, the ED50 in the data set on Mus musculus [5] came to 43 mg/kg; in the data set with Rattus norvegicus [7], 50 mg/kg. The TD50 with Mus musculus [6] is greater than 300 mg/kg; with Rattus norvegicus [8], greater than 50 mg/kg. Also, the logP in data set [1] amounted to 1.7.
As to `O=c1cc(-c2ccccc2)on1-c1ccc(Cl)cc1`, the logP in data set [1] came out at 4.1. This compound also yielded an ED50 in the data set on Mus musculus [3] of 253 mg/kg. This compound also came in with a TD50 with Mus musculus [4] of less than 300 mg/kg.
Regarding `CN(C)C1=NC(=O)N(c2ccc(Cl)cc2)C1`, the logP in data set [1] worked out at 1.6. The same compound showed an inhibition in data set [2] of less than 20%. Further, the ED50 in the data set with Mus musculus [3] was greater than 300 mg/kg. In the data set with Mus musculus [4], the TD50 is greater than 300 mg/kg.
Compound `O=C1C=C(N2CCCC2)C(=O)N1c1ccc(F)cc1` yielded a logP in data set [1] of 2.3. For the same compound, the inhibition in data set [2] was less than 20%. The compound further displayed an ED50 in the data set on Mus musculus [3] greater than 200 mg/kg. In the data set with Mus musculus [4], this compound had a TD50 greater than 300 mg/kg.
On to `O=C1C=C(N2CCOCC2)CN1c1ccc(F)cc1`, for which, in data set [9], the inhibition constant (Ki) was determined as 0.494 µM. Also, in the data set on Mus musculus [3], it took a dose of 337 mg/kg to reach the 50% effect level (ED50). In addition, the TD50 with Mus musculus [4] was greater than 300 mg/kg.
In turn, `O=C1N=C(N2CCOCC2)CN1Cc1ccccc1` registered a logP in data set [1] of 0.5. The inhibition in data set [2] is less than 20%. In addition, in the data set on Mus musculus [3], the ED50 is greater than 300 mg/kg. The compound also came in with a TD50 with Mus musculus [4] greater than 300 mg/kg.
For the compound `O=C1C=C(N2CCOCC2)C(=O)N1c1ccc(F)cc1`, the logP in [1] came to 1.5. In data set [2], this compound yielded an inhibition of less than 20%. Moreover, in the data set on Mus musculus [3], the ED50 was 128 mg/kg. Moreover, the TD50 with Mus musculus [4] is greater than 100 mg/kg.
As to `O=C1N=C(N2CCCCCC2)CN1c1ccc(Cl)cc1`, in [9], the inhibition constant Ki was determined as 11.6 µM. In addition, the ED50 in the data set with Mus musculus [3] is greater than 300 mg/kg. In addition, the TD50 with Mus musculus [4] was greater than 300 mg/kg.
As to `O=C1N=C(N2CCOCC2)CN1c1ccc(Br)cc1`, in data set [1], the log partition coefficient (logP) amounted to 1.4. In data set [9], the affinity, expressed as Ki, was 3.06 µM. Further, the results for the median effective dose (ED50) with Mus musculus [3] and with Rattus norvegicus [7] were 21.8 mg/kg and 27.7 mg/kg, respectively. Besides, the TD50 in the data set with Mus musculus [4] is 345 mg/kg; in the data set with Rattus norvegicus [8], 473 mg/kg. In addition, the minimal effective dose in the data set on Rattus norvegicus [10] is 100 mg/kg.
As to `O=C1N=C(N2CCOCC2)CN1c1ccccc1`, the logP in [1] came out at 0.6. The affinity in data set [9] corresponds to a Ki of 6.28 µM. In addition, the 50% effect level in the data set with Mus musculus [3] (ED50) was put at a dose of 121 mg/kg. The TD50 in the data set with Mus musculus [4] is greater than 300 mg/kg.
Consider `O=C1N=C(N2CCCCCCC2)CN1c1ccc(Cl)cc1`, for which the logP in data set [1] came to 2.7. This compound showed an ED50 in the data set on Mus musculus [3] greater than 300 mg/kg. The compound further showed a TD50 in the data set on Mus musculus [4] greater than 300 mg/kg.
As to `O=C1C=C(N2CCOCC2)CN1c1ccc(Cl)cc1`, the TD50 is 60.9 mg/kg in the data set on Mus musculus [6], 97 mg/kg in the data set on Mus musculus [4] and greater than 500 mg/kg in the data set with Rattus norvegicus [8]. This compound yielded a log partition coefficient (logP) in data set [1] of 1.9. This compound also registered a Ki in [9] of 0.141 µM. In the data set on Mus musculus [3], this compound registered a median effective dose (ED50) of 10.9 mg/kg. Besides, the minimal effective dose with Rattus norvegicus [10] was 10 mg/kg.
As for `O=C1C=C(N2CCCC2)CN1c1ccc(Cl)cc1`, the affinity in data set [9], expressed as Ki, was 0.067 µM. Besides, the figures for the ED50 in the data set with Mus musculus [3] and in the data set with Rattus norvegicus [7] were greater than 300 mg/kg and greater than 200 mg/kg, respectively. In the data set on Mus musculus [4], this compound came in with a TD50 greater than 300 mg/kg.
As for `CN(C1=NC(=O)N(c2ccc(Cl)cc2)C1)C1CCCCC1`, the lipophilicity (logP) in [1] turned out to be 2.7. The same compound showed an ED50 in the data set on Mus musculus [3] greater than 300 mg/kg. In addition, the TD50 in the data set with Mus musculus [4] was greater than 300 mg/kg.
`O=C1C=C(N2CCCCCC2)CN1c1ccc(Cl)cc1` came in with a lipophilicity (logP) in [1] of 3.4. This compound yielded a Ki in data set [9] of 0.44 µM. In the data set with Mus musculus [3], the 50% effective dose (ED50) amounted to 234 mg/kg. Moreover, the TD50 in the data set with Mus musculus [4] is greater than 100 mg/kg.
Compound `O=C1C=C(c2ccc(Cl)cc2)C(=O)N1c1ccc(Cl)cc1` registered a lipophilicity (logP) in data set [1] of 3. Also, the inhibition in [2] is less than 20%. In the data set with Mus musculus [3], this compound came in with an ED50 greater than 300 mg/kg. Also, the TD50 in the data set on Mus musculus [4] is greater than 300 mg/kg.
In data set [1], `O=c1cc(-c2ccccc2)[nH]n1-c1ccc(Cl)cc1` gave a logP of 2.6. For the same compound, in [2], the inhibition is less than 20%. This compound gave an ED50 in the data set on Mus musculus [3] greater than 300 mg/kg. Moreover, the TD50 in the data set on Mus musculus [4] was greater than 300 mg/kg.
`O=C1N=C(N2CCCC2)CN1c1ccc(Cl)cc1`: the logP in [1] worked out at 2. The compound further displayed a Ki in [9] of 4.29 µM. The median effective dose (ED50) in the data set on Mus musculus [3] was greater than 300 mg/kg; with Rattus norvegicus [7] it was 14.2 mg/kg. For the same compound, the TD50 is greater than 300 mg/kg in the data set with Mus musculus [4] and greater than 500 mg/kg with Rattus norvegicus [8]. The minimal effective dose in the data set on Rattus norvegicus [10] turned out to be 3 mg/kg.
